Data on one molecule can be found in ChEMBL document CHEMBL4428115, “Molecular docking studies, biological and toxicity evaluation of dihydroisoquinoline derivatives as potential anticancer agents” (Bioorg Med Chem, 2016).

In general, IC50 refers to the concentration at which inhibition is half-maximal.

The nature of data set [1]: Selectivity index, ratio of IC50 for mouse BALB/3T3 cells to IC50 for human K562 cells. The settings on record: BALB/3T3 cells versus K562 cells, read-out: Ratio IC50. The format is toxicity.
The test system of data set [2] is HL-60. Put plainly: Antiproliferative activity against human HL60 cells after 72 hrs by MTT assay. Particulars: HL-60, 72 h. The format is functional, cell-based. In a few lines:
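Leukemia cells seeded at 1 × 10^4 per well 24 h before adding compounds (0.01–1000 µg/mL from DMSO stock), exposed 72 h. MTT (5 mg/mL stock) added for 4 h, then DMF/SDS lysis mixture; absorbance at 570 nm read after 24 h. Triplicates per experiment, 3–5 repeats; IC50 calculated per experiment, reported as mean ± SD.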

The subject of data set [3] is HL-60. Briefly: Effect on cyclin A levels in human HL60 cells at 1 ug/ml after 72 hrs by Western-blot analysis. Format: functional, cell-based. In outline:
(§1)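 HL-60 (2 × 10^5 cells/mL) treated 72 h at 1 µg/mL with DMSO control, then lysed in RIPA buffer with protease/phosphatase inhibitors. 100 µg protein resolved on 4–20% gels and transferred to nitrocellulose. Probed with rabbit primary antibody, fluorescein-linked anti-rabbit secondary, then anti-fluorescein–alkaline phosphatase with ECF substrate; fluorescence scanned. Densitometry normalized to actin, reported as fold change versus control.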

In data set [4] the test system is HL-60. Put plainly: Effect on Bax expression in human HL60 cells at 1 ug/ml after 72 hrs by Western-blot analysis. The format is functional, cell-based. In a few lines: as §1
The nature of data set [5]: Acute toxicity in New Zealand albino rabbit assessed as conjunctiva at 0.068 g applied to conjunctival sac of eye measured 1 to 72 hrs post dose. More on the design: species or system Oryctolagus cuniculus. The settings on record: in vivo, topical_or_ocular.
The next data set deals with DU-145. Briefly: Antiproliferative activity against human DU145 cells. The format is functional, cell-based.
The test system of another data set is LNCaP. Put plainly: Antiproliferative activity against human LNCAP cells. Format: functional, cell-based.
The next data set has as its system A549. Put plainly: Potency index, ratio of bestatin IC50 to compound IC50 for human A549 cells. Format: functional.
Data set [6] in a line: Selectivity index, ratio of IC50 for mouse BALB/3T3 cells to IC50 for human PC3 cells. The settings on record: BALB/3T3 cells versus PC3 cells, read-out: Ratio IC50. Format: toxicity.
Data set [7] has as its system HL-60. Briefly: Induction of autophagy in human HL60 cells assessed as accumulation of LC3b-2 at 1 ug/ml after 72 hrs by Western-blot analysis. Format: functional, cell-based. In outline: as §1
Data set [8] can be described thus: Toxicity in Dunkin-Hartley guinea pig assessed as mild skin sensitization incidents at 1 % administered intradermally followed by 50% topical application in the sites of intradermal injection for 24 to 72 hrs followed by 50 % of compound challenge. Set-up: species or system Cavia porcellus. The settings on record: in vivo. In outline: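 Maximization-type test: 11 treated and 6 sham control guinea pigs. Induction was an intradermal 1% suspension in peanut oil with Freund's Complete Adjuvant, then 50% topical at the injection sites, after 10% sodium lauryl sulfate pretreatment. Challenge was 50% in peanut oil on the right flank, vehicle on the left. Skin was scored at 24, 48 and 72 h.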

SMILES strings stand for the structures. Activity calls are given as the source filed them. The calls are words filed in the database; no cut-off is given here.

As to `CCOC(=O)C1(C(=O)OCC)Cc2cc(OCc3ccccc3)cc(OCc3ccccc3)c2C=N1`, the selectivity ratio in [1] was 0.5; in data set [6], 8.5. Also, the half-inhibitory concentration (IC50) in the data set with HL-60 [2] was determined as 6.2 µM; with DU-145 it was 7.5 µM; in the data set on LNCaP it was 3.3 µM. For the same molecule, the outcome with HL-60 [3], in the data set on HL-60 [4] and in the data set with HL-60 [7] was inactive. In addition, the values for the Activity result in [5] and in data set [8] were “Non-Toxic” and 18.2%, respectively. Also, the “Ratio IC50” value with A549 is reported as 18.
